Data as given in ChEMBL document CHEMBL3102828, “Synthesis and antibacterial activity of a series of novel 9-O-acetyl- 4'-substituted 16-membered macrolides derived from josamycin” (2014).
Values after ≈ are worked out from the molar mass of the structure shown.

Key:
Format in all cases: functional
Staphylococcus aureus [1] = assay: Antimicrobial activity against methicillin-sensitive Staphylococcus aureus 09-6 by broth microdilution method
Procedure, shortened: (§1)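 MICs determined by broth microdilution as recommended by CLSI. Tested against a panel of five S. aureus strains and three S. epidermidis strains. ATCC 29213, 15 and 09–06 are methicillin-sensitive S. aureus. Josamycin served as the reference.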

Staphylococcus aureus [2] = assay: Antimicrobial activity against methicillin-resistant Staphylococcus aureus 09-13 by broth microdilution method
Procedure, shortened: (§2)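 MIC read-out from broth microdilution performed according to CLSI recommendations; each strain was tested in vitro alongside the parent macrolide reference.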

[3] = system: Staphylococcus epidermidis; assay: Antimicrobial activity against methicillin-sensitive Staphylococcus epidermidis 09-9 by broth microdilution method; procedure, shortened: as §1
[4] = system: Staphylococcus epidermidis; assay: Antimicrobial activity against methicillin-sensitive Staphylococcus epidermidis ATCC 12228 by broth microdilution method; procedure, shortened: as §1
[5] = system: Staphylococcus epidermidis; assay: Antimicrobial activity against methicillin-resistant Staphylococcus epidermidis 09-3 by broth microdilution method; procedure, shortened: as §2
Staphylococcus aureus [6] = assay: Antimicrobial activity against methicillin-resistant Staphylococcus aureus ATCC 33591 by broth microdilution method; procedure, shortened: as §2
Staphylococcus aureus [7] = assay: Antimicrobial activity against methicillin-sensitive Staphylococcus aureus ATCC 29213 by broth microdilution method; procedure, shortened: as §1
Staphylococcus aureus [8] = assay: Antimicrobial activity against methicillin-sensitive Staphylococcus aureus 15 by broth microdilution method; procedure, shortened: as §1

Structure (SMILES)	MIC (Staphylococcus aureus [1]) [µg/mL]	MIC (Staphylococcus aureus [2]) [µg/mL]	MIC [3] [µg/mL]	MIC [4] [µg/mL]	MIC [5] [µg/mL]	MIC (Staphylococcus aureus [6]) [µg/mL]	MIC (Staphylococcus aureus [7]) [µg/mL]	MIC (Staphylococcus aureus [8]) [µg/mL]
CO[C@H]1/C=C\C(=O)O[C@H](C)C/C=C/C=C/[C@H](OC(C)=O)[C@H](C)C[C@H](CC=O)[C@@H]1O[C@@H]1O[C@H](C)[C@@H](O)[C@H](N(C)C)[C@H]1O	> 64	> 64	64 (≈ 110 µM)	64 (≈ 110 µM)	> 64	> 64	> 64	> 64
CO[C@H]1/C=C\C(=O)O[C@H](C)C/C=C/C=C/[C@H](O)[C@H](C)C[C@H](CC=O)[C@@H]1O[C@@H]1O[C@H](C)[C@@H](O)[C@H](N(C)C)[C@H]1O	> 32	> 32	> 32	> 32	> 32	> 32	> 32	> 32
CO[C@@H]1[C@@H](O[C@@H]2O[C@H](C)[C@@H](OC(=O)Nc3ccc(C(F)(F)F)cc3)[C@H](N(C)C)[C@H]2O)[C@@H](CC=O)C[C@@H](C)[C@@H](OC(C)=O)/C=C/C=C/C[C@@H](C)OC(=O)C[C@H]1OC(C)=O	> 64	> 64	> 64	> 64	> 64	> 64	> 64	> 64
CO[C@H]1/C=C\C(=O)O[C@H](C)C/C=C/C=C/[C@H](OC(C)=O)[C@H](C)C[C@H](CC=O)[C@@H]1O[C@@H]1O[C@H](C)[C@@H](OC(=O)Nc2ccc(C(F)(F)F)cc2)[C@H](N(C)C)[C@H]1O	> 64	> 64	> 64	> 64	> 64	> 64	> 64	> 64
CO[C@H]1/C=C\C(=O)O[C@H](C)C/C=C/C=C/[C@H](O)[C@H](C)C[C@H](CC=O)[C@@H]1O[C@@H]1O[C@H](C)[C@@H](OC(=O)Nc2ccc(C(F)(F)F)cc2)[C@H](N(C)C)[C@H]1O	> 64	> 64	> 64	> 64	> 64	> 64	> 64	> 64
CO[C@@H]1[C@@H](O[C@@H]2O[C@H](C)[C@@H](OC(=O)c3ccccc3)[C@H](N(C)C)[C@H]2O)[C@@H](CC=O)C[C@@H](C)[C@@H](OC(C)=O)/C=C/C=C/C[C@@H](C)OC(=O)C[C@H]1OC(C)=O	8 (≈ 10.7 µM)	> 64	8 (≈ 10.7 µM)	8 (≈ 10.7 µM)	> 64	> 64	8 (≈ 10.7 µM)	8 (≈ 10.7 µM)
COc1ccc(C(=O)O[C@H]2[C@H](N(C)C)[C@@H](O)[C@H](O[C@H]3[C@@H](CC=O)C[C@@H](C)[C@@H](OC(C)=O)/C=C/C=C/C[C@@H](C)OC(=O)C[C@@H](OC(C)=O)[C@@H]3OC)O[C@@H]2C)cc1	8 (≈ 10.3 µM)	> 64	8 (≈ 10.3 µM)	8 (≈ 10.3 µM)	> 64	> 64	8 (≈ 10.3 µM)	8 (≈ 10.3 µM)
CO[C@@H]1[C@@H](O[C@@H]2O[C@H](C)[C@@H](OC(=O)c3ccc([N+](=O)[O-])cc3)[C@H](N(C)C)[C@H]2O)[C@@H](CC=O)C[C@@H](C)[C@@H](OC(C)=O)/C=C/C=C/C[C@@H](C)OC(=O)C[C@H]1OC(C)=O	32 (≈ 40.5 µM)	> 64	32 (≈ 40.5 µM)	32 (≈ 40.5 µM)	> 64	> 64	32 (≈ 40.5 µM)	> 64
CO[C@@H]1[C@@H](O[C@@H]2O[C@H](C)[C@@H](OC(=O)/C=C/c3ccccc3)[C@H](N(C)C)[C@H]2O)[C@@H](CC=O)C[C@@H](C)[C@@H](OC(C)=O)/C=C/C=C/C[C@@H](C)OC(=O)C[C@H]1OC(C)=O	8 (≈ 10.4 µM)	> 32	4 (≈ 5.18 µM)	4 (≈ 5.18 µM)	> 32	> 32	8 (≈ 10.4 µM)	> 32
CO[C@@H]1[C@@H](O[C@@H]2O[C@H](C)[C@@H](OC(=O)/C=C/c3ccnc4ccccc34)[C@H](N(C)C)[C@H]2O)[C@@H](CC=O)C[C@@H](C)[C@@H](OC(C)=O)/C=C/C=C/C[C@@H](C)OC(=O)C[C@H]1OC(C)=O	8 (≈ 9.72 µM)	> 64	8 (≈ 9.72 µM)	8 (≈ 9.72 µM)	> 64	> 64	8 (≈ 9.72 µM)	16 (≈ 19.4 µM)
CO[C@@H]1[C@@H](O[C@@H]2O[C@H](C)[C@@H](OC(=O)CCc3ccccc3)[C@H](N(C)C)[C@H]2O)[C@@H](CC=O)C[C@@H](C)[C@@H](OC(C)=O)/C=C/C=C/C[C@@H](C)OC(=O)C[C@H]1OC(C)=O	4 (≈ 5.17 µM)	> 32	4 (≈ 5.17 µM)	4 (≈ 5.17 µM)	> 32	> 32	4 (≈ 5.17 µM)	8 (≈ 10.3 µM)
CCCC(=O)O[C@H]1[C@H](N(C)C)[C@@H](O)[C@H](O[C@H]2[C@@H](CC=O)C[C@@H](C)[C@@H](OC(C)=O)/C=C/C=C/C[C@@H](C)OC(=O)C[C@@H](OC(C)=O)[C@@H]2OC)O[C@@H]1C	4 (≈ 5.62 µM)	> 64	4 (≈ 5.62 µM)	4 (≈ 5.62 µM)	> 64	> 64	4 (≈ 5.62 µM)	4 (≈ 5.62 µM)
CO[C@@H]1[C@@H](O[C@@H]2O[C@H](C)[C@@H](OC(=O)CC(C)C)[C@H](N(C)C)[C@H]2O)[C@@H](CC=O)C[C@@H](C)[C@@H](OC(C)=O)/C=C/C=C/C[C@@H](C)OC(=O)C[C@H]1OC(C)=O	8 (≈ 11 µM)	> 64	8 (≈ 11 µM)	8 (≈ 11 µM)	> 64	> 64	8 (≈ 11 µM)	8 (≈ 11 µM)
CO[C@@H]1[C@@H](O[C@@H]2O[C@H](C)[C@@H](O)[C@H](N(C)C)[C@H]2O)[C@@H](CC=O)C[C@@H](C)[C@@H](OC(C)=O)/C=C/C=C/C[C@@H](C)OC(=O)C[C@H]1OC(C)=O	16 (≈ 24.9 µM)	> 32	16 (≈ 24.9 µM)	16 (≈ 24.9 µM)	> 32	> 32	16 (≈ 24.9 µM)	16 (≈ 24.9 µM)
CO[C@@H]1[C@@H](O[C@@H]2O[C@H](C)[C@@H](O[C@H]3C[C@@](C)(O)[C@@H](OC(=O)CC(C)C)[C@H](C)O3)[C@H](N(C)C)[C@H]2O)[C@@H](CC=O)C[C@@H](C)[C@@H](O)/C=C/C=C/C[C@@H](C)OC(=O)C[C@H]1OC(C)=O [JOSAMYCIN]	1 (≈ 1.21 µM)	32 (≈ 38.6 µM)	2 (≈ 2.42 µM)	1 (≈ 1.21 µM)	> 32	> 32	1 (≈ 1.21 µM)	2 (≈ 2.42 µM)
